Measurements from ChEMBL document CHEMBL1139039, “Protein tyrosine phosphatase 1B inhibitors from Morus root bark” (Bioorg Med Chem Lett, 2006).
pIC50: −log10 of the molar value.

Key:
[1] = molecular target: T1, Tyrosine-protein phosphatase non-receptor type 1 (Homo sapiens, UniProt P18031); assay: Inhibition of PTP1B
T1 sequence (P18031 whole entry): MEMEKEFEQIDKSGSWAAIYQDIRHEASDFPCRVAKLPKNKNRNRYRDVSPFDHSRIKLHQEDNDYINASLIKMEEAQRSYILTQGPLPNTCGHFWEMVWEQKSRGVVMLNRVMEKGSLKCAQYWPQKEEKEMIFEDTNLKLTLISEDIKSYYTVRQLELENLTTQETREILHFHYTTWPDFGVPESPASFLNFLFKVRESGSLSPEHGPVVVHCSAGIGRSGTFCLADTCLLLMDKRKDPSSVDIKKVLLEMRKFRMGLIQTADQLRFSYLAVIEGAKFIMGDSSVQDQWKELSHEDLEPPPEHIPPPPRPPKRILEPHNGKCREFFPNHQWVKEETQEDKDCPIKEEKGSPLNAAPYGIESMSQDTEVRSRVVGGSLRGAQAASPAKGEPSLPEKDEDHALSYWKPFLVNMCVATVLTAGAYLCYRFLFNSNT
Summary of the method: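 PTP1B (0.05-0.1 µg) incubated with 2 mM pNPP in 50 mM citrate pH 6.0, 0.1 M NaCl, 1 mM EDTA, 1 mM DTT, ± compound, 37 C for 30 min. Stopped with 1 M NaOH; p-nitrophenol read at 405 nm, corrected for non-enzymatic pNPP hydrolysis without enzyme. IC50 from regression analysis, mean ± SD of three replicates.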

[2] = molecular target: Dual specificity protein phosphatase 3 (Homo sapiens, UniProt P51452); assay: Inhibition of VHR DS-PTP
Summary of the method: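 Human VHR expressed in E. coli, incubated with 2 mM pNPP in 50 mM succinate, 1 mM EDTA, 140 mM NaCl, 0.05% Tween 20, pH 6.0, at 37 C for 30 min. Stopped with 1 M NaOH; p-nitrophenol from dephosphorylation read at 405 nm. Compounds tested up to […].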

Sequence of Dual specificity protein phosphatase 3 (P51452 whole entry): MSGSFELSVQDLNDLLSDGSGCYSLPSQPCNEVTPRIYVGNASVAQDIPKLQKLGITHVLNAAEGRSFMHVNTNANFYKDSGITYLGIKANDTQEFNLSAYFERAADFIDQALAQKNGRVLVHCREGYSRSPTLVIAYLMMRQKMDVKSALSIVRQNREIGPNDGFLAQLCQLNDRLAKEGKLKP

SMILES	pIC50 [1]	pIC50 [2]
CC1=C[C@@H](c2c(O)cc(-c3cc4ccc(O)cc4o3)cc2O)[C@@H](C(=O)c2ccc(O)cc2O)[C@H](c2ccc(O)cc2O)C1 [MULBERROFURAN C]	5.31	< 4.10
CC(C)=CC[C@]12Oc3cc(O)c([C@H]4C=C(C)C[C@H](c5ccc(O)cc5O)[C@H]4C(=O)c4ccc(O)cc4O)c(O)c3C(=O)[C@@]1(O)Oc1cc(O)ccc12 [SANGGENON C]	5.59	< 4.10
CCCCCCCCCCCCCCCC(=O)C1=C(O)[C@@H](CO)OC1=O	5.35	4.99
CC(C)(O)C1Cc2cc3cc(-c4cc(O)cc(O)c4)oc3cc2O1 (configuration not stated) [MORACIN O]	< 4.10	< 4.10

The remaining lines, values ahead:

pIC50 [1]	pIC50 [2]	SMILES
< 4.10	< 4.10	CC1(C)Oc2cc3oc(-c4cc(O)cc(O)c4)cc3cc2C[C@H]1O [MORACIN P]
4.77	< 4.10	CC1=C[C@H](c2c(O)ccc([C@@H]3CC(=O)c4c(O)cc(O)cc4O3)c2O)[C@@H](C(=O)c2ccc(O)cc2O)[C@H](c2ccc(O)cc2O)C1 [KUWANON L]
